Results on 5 molecules are retold here after ChEMBL document CHEMBL4130552, “Design, synthesis and biological evaluation of novel benzimidazole amidines as potent multi-target inhibitors for the treatment of non-small cell lung cancer” (Eur J Med Chem, 2018).

The target of assay [1] is T1, MAP kinase p38 (Homo sapiens, UniProt O15264+Q15759+Q16539+P53778). Briefly: Inhibition of MAPK p38 (unknown origin). It counts as protein assay.
Assay [2] deals with A549. Briefly: Antiproliferative activity against human A549 cells after 72 hrs by MTT assay. The assay is classed as functional, cell-based. To be noted: A549, 72 h. The method in brief: (§1)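 Cells seeded at 5000/well on day 0 in medium with 10% FBS, 2 mM L-glutamine, penicillin/streptomycin, 37 °C, 5% CO2. Compounds added at five 10-fold dilutions with DMSO ≤0.1%, then 72 h exposure. MTT absorbance converted to percentage growth versus untreated wells. IC50 by linear regression between bracketing concentrations. Quadruplicate points, three independent experiments.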

The next assay concerns CFPAC-1. Briefly: Antiproliferative activity against human CFPAC-1 cells after 72 hrs by MTT assay. It counts as functional, cell-based. The note with it: CFPAC-1, 72 h. The method in brief: as §1
(Tetrazolium assays rely on reduction of a dye to a coloured formazan, in cell work by metabolically active cells.)

The subject of the next assay is HeLa. As to the kind of experiment: Antiproliferative activity against human HeLa cells after 72 hrs by MTT assay. The assay is classed as functional, cell-based. In a few lines:
as §1

In a further assay the test system is SW-620. Briefly: Antiproliferative activity against human SW620 cells after 72 hrs by MTT assay. It counts as functional, cell-based. To be noted: SW-620, 72 h. In a few lines: as §1
Another assay relates to WI-38. As to the kind of experiment: Antiproliferative activity against human WI38 cells after 72 hrs by MTT assay. It counts as cell-based. To be noted: WI-38, 72 h. In a few lines: as §1
A short description of assay [3]: Selectivity ratio of IC50 for human A549 cells to IC50 for human SW620 cells. It counts as functional.
A short description of assay [4]: Selectivity ratio of IC50 for human CFPAC-1 cells to IC50 for human SW620 cells. The assay is classed as functional.
A short description of assay [5]: Selectivity ratio of IC50 for human HeLa cells to IC50 for human SW620 cells. It counts as functional.
Assay [6] concerns A549. Briefly: Induction of apoptosis in human A549 cells assessed as necrotic cells at 2 times antiproliferative IC50 after 48 hrs by Annexin V-FITC/propidium iodide staining based fluorescence microscopic method (reference value: 0%). The assay is classed as functional.
The subject of assay [7] is A549. As to the kind of experiment: Induction of apoptosis in human A549 cells assessed as early apoptotic cells at 2 times antiproliferative IC50 after 48 hrs by Annexin V-FITC/propidium iodide staining based fluorescence microscopic method (reference value: 0.52%). It counts as functional.
Assay [8] has as its system A549. Briefly: Induction of apoptosis in human A549 cells assessed as viable cells at 2 times antiproliferative IC50 after 48 hrs by Annexin V-FITC/propidium iodide staining based fluorescence microscopic method (reference value: 99.48%). The assay is classed as functional.
The test system of assay [9] is A549. As to the kind of experiment: Induction of apoptosis in human A549 cells assessed as late apoptotic cells at 2 times antiproliferative IC50 after 48 hrs by Annexin V-FITC/propidium iodide staining based fluorescence microscopic method (reference value: 0%). It counts as functional.
For assay [10], the system named is A549. Briefly: Downregulation of PDE5 protein expression in human A549 cells at 2 times antiproliferative IC50 after 48 hrs by Western blot method. The assay is classed as functional, cell-based. The method in brief: (§2)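 Lysis in RIPA buffer (20 mM Tris-HCl pH 7.5, 150 mM NaCl, EDTA, EGTA, 1% NP-40, 1% deoxycholate, protease inhibitors). Blocking 1 h in 4% BSA/TBST, primary antibody overnight at 4 °C, HRP secondary 1 h, chemiluminescence. Densitometry normalised to alpha-tubulin; two independent experiments.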
In general terms: Immunoblotting shows a protein as a band on a membrane.

The test system of assay [11] is A549. As to the kind of experiment: Downregulation of CDK9/CyclinT1 protein expression in human A549 cells at 2 times antiproliferative IC50 after 48 hrs by Western blot method. The assay is classed as functional, cell-based. The method in brief: as §2
In assay [12] the target is Cellular tumor antigen p53 (Homo sapiens) (UniProt P04637). As to the kind of experiment: Inhibition of p53 phosphorylation at Ser-15 residue in human A549 cells at 2 times antiproliferative IC50 after 48 hrs by Western blot method. It counts as cell-based. In a few lines:
as §2

The test system of assay [13] is A549. As to the kind of experiment: Downregulation of TGM2 protein expression in human A549 cells at 2 times antiproliferative IC50 after 48 hrs by Western blot method. The assay is classed as functional, cell-based. The method in brief: as §2
Assay [14] concerns the target T1, MAP kinase p38. As to the kind of experiment: Inhibition of p38 phosphorylation at Thr180/Tyr182 residues in human A549 cells at 2 times antiproliferative IC50 after 48 hrs by Western blot method. The assay is classed as cell-based. In a few lines: as §2

Molecules are shown by their SMILES. Active and inactive are the calls of the source. No cut-off for these calls is given here.

Cellular tumor antigen p53 (Homo sapiens), sequence (P04637 whole entry, looked up): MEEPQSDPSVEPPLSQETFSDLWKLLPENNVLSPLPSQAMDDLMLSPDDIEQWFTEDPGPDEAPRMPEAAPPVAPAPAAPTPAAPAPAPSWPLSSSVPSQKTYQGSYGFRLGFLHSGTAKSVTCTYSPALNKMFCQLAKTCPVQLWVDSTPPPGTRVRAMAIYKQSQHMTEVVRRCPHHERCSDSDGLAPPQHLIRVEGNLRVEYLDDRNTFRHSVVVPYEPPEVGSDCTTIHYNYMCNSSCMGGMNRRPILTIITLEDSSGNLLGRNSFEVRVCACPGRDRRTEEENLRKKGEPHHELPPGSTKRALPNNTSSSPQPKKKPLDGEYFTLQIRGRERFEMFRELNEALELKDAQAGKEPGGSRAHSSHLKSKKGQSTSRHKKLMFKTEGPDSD

For orientation: IC50 means the point on the concentration scale where inhibition reaches its midpoint. `Brc1ccc(-c2c[nH]c([C@@H]3Cc4ccccc4CN3)n2)cc1` registered an IC50 on MAP kinase p38 [1] of 1900 nM.
For `Cl.Clc1ccc(Cn2cc(COc3ccc(-c4nc5cc(C6=NCCN6)ccc5[nH]4)cc3)nn2)cc1`, the half-maximal inhibitory concentration (IC50) came to 9340 nM in the assay with A549 [2]; 6.82 µM in the assay with CFPAC-1; 5.06 µM in the assay with HeLa; 0.05 µM with SW-620; 5.77 µM in the assay on WI-38. Also, the “Ratio IC50” value in [3], in assay [4] and in assay [5] was more than 100 throughout.
For the molecule `Cc1ccc(-n2nc(C(C)(C)C)cc2NC(=O)Nc2nc(CCOCc3ccncc3)cs2)cc1`, the IC50 at MAP kinase p38 [1] was found to be 586 nM.
With `CC(C)NC(=N)c1ccc2[nH]c(-c3ccc(OCc4cn(-c5ccc(Cl)cc5)nn4)cc3)nc2c1.Cl`, the IC50 with A549 [2] was 50 nM; in the assay with CFPAC-1 it was more than 100 µM; in the assay on HeLa, 17.5 µM; with SW-620, 48.7 µM; in the assay with WI-38 it was 8.04 µM. Also, the Activity with A549 [6] is reported as 2.78%; in the assay on A549 [7], 28.33%; in the assay on A549 [8], 28.89%; with A549 [9] it was 40%. Also, the outcome in the assay on A549 [10], in the assay on A549 [11] and with A549 [13] was inactive. Further, the inhibition entry (in assay [12]; on MAP kinase p38 [14]) was “Active” in each case.
Regarding `Cl.c1ccc(Cn2cc(COc3ccc(-c4nc5cc(C6=NCCN6)ccc5[nH]4)cc3)nn2)cc1`, the IC50 in the assay on A549 [2] worked out at 70 nM; in the assay on CFPAC-1, 29.2 µM; in the assay on HeLa, 6.67 µM; in the assay with SW-620 it was 28.1 µM; in the assay on WI-38, 6.89 µM. Further, the Activity in the assay on A549 [6] was 6.43%; with A549 [7], 27.49%; in the assay with A549 [8], 49.71%; in the assay with A549 [9] it was 16.37%. For the same molecule, the result in the assay with A549 [10], in the assay on A549 [11] and in the assay on A549 [13] was Active. Further, the inhibition result (in assay [12]; at MAP kinase p38 [14]) was “Active” in each case.
